According to publication PMC11920041 (NPJ Parkinson's Disease, 2025):
Where two headings read alike, the source gives them in different places. One block for each compound: values may come before it.

Assays:
[1] = assay type: in vivo; settings: human, plasma, oral, median [interquartile range]; for AUC: up to 3 h
How it was run: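 Fasting ≥12 h after last meal, dosing from 9:00 a.m.; PD patients on oral levodopa, diagnosed by UK Brain Bank criteria; no concomitant magnesium oxide or prokinetics. Blood via indwelling catheter before and 15–180 min after dose; centrifuged 1000 g, 10 min, 4 °C; plasma stored −80 °C; HPLC-ECD. Cmax and Tmax taken from the curve; AUC to 3 h by linear trapezoidal rule.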

[2] = administered in combination with carbidopa; cited from earlier work
[3] = cited from earlier work
AADC = settings: cited from earlier work
tyrDC = settings: cited from earlier work
[4] = mice; cited from earlier work
[5] = concomitant use in patients with PD; cited from earlier work
[6] = test system: small intestinal bacterial overgrowth (SIBO); settings: eradication of SIBO in patients with PD; cited from earlier work
[7] = female, female patients, n = 12

AUC [1, 7]: 12.7 µM·h
Cmax [1, 7]: 10.4 µM
Tmax ([1]; low levodopa Cmax group (< 9 μmol/L), n = 11): 45 min
AUC ([1]; male, male patients, n = 9): 6.95 µM·h
Cmax ([1]; male, male patients, n = 9): 4.88 µM
Tmax ([1]; male, male patients, n = 9): 45 min
SMILES: N[C@@H](Cc1ccc(O)c(O)c1)C(=O)O [levodopa]
half-life [2]: approximately 90 min

SMILES: [O]=[Mg] [magnesium oxide]
effect of concomitant use on bioavailability of levodopa [3]: may reduce

SMILES: N[C@@](CF)(Cc1ccc(O)cc1)C(=O)O [AFMT, (S)-α-fluoromethyltyrosine]
effect on AADC (AADC): without affecting AADC
inhibition of tyrDC-mediated levodopa decarboxylation (tyrDC): selective inhibitor
effect of concomitant use on levodopa Cmax [4]: increased

SMILES: COc1ccc2nc([S@@+]([O-])Cc3ncc(C)c(OC)c3C)[nH]c2c1 [esomeprazole]
effect on levels of carbidopa in the plasma [5]: without affecting
effect on levels of levodopa in the plasma [5]: reduced

SMILES: CO[C@H]1/C=C/O[C@@]2(C)Oc3c(C)c(O)c4c(O)c(c5c(nc6cc(C)ccn65)c4c3C2=O)NC(=O)/C(C)=C\C=C\[C@H](C)[C@H](O)[C@@H](C)[C@@H](O)[C@@H](C)[C@H](OC(C)=O)[C@@H]1C [rifaximin]
effect on motor fluctuations [6]: improves motor fluctuations
